Bioassay records deposited in PubChem BioAssay by several laboratories.
CHOP inh – inhibitors of CHOP promoter induction, primary screen, cell-based, unfolded protein response, luciferase reporter; CHO-K1 CHOP-promoter luciferase, tunicamycin-induced, 15-18 h; inhibition, % at 10 µM; hit rate 3.8% among 220,000;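 active = compounds that reduced the stress-induced luciferase reporter signal by more than about 70% of percent inhibition, limit read from the data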;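 also: 0% = tunicamycin plus vehicle and 100% = wells without tunicamycin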
UPR CHOP act – activators of apoptotic CHOP UPR arm, primary screen, cell-based, CHO-CHOP luciferase reporter, luminescence, uHTS | hit rate 0.34% among 330,000 | activation, % at 10 µM | UPR activation; percent of tunicamycin response over DMSO baseline | AID 449763, 2010;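 active = at 10 µM dose, activation of 40% or more, normalized to positive control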;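 also: 100% = tunicamycin at 10 µg/mL and 0% = DMSO alone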
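assay system = CHO CHOP reporter cells | amount = 500 CHO-CHOP cells per well | buffer or medium = F12 with 10% FBS | incubation = 16-18 h cell attachment, then 6 h compound exposure, 37 °C | detection = luminescence read with Steady-Glo | read-out = percent activation relative to tunicamycin control | controls = tunicamycin high control, DMSO low control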
XBP1 UPR activ – activators of adaptive XBP1 UPR arm, primary screen, cell-based, CHO-XBP1 luciferase reporter, luminescence, uHTS; IRE1-XBP1 UPR activation; percent of tunicamycin response, DMSO as zero; activation, % at 20 µM; hit rate 0.33% among 330,000;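 active = versus positive control, 20 µM dose yields 30% or more activation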;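 also: 100% = tunicamycin at 10 µg/mL and 0% = DMSO only wells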
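Material: CHO-XBP1 cells stably carrying IRE1-XBP1-driven luciferase reporter / Amount: 1000 cells per well / Compound: 20 µM, 1% DMSO / Times: 6 h treatment, 37 °C / Detection: luciferase luminescence / Measure: % activation of reporter signal versus tunicamycin and DMSO controls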
GAA850 FXN act – FXN promoter activators, primary screen, cell-based, luciferase luminescence, HEK293 lucGAA850 | HEK293 lucGAA850 FXN promoter luciferase reporter, 24 h; percent of 10 µM SAHA response | activation, % at 6 µM | hit rate 0.56% among 360,000;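 active = activation above the average of all compounds screened plus 3 SD, cutoff fixed separately per campaign, cut at about 7.5% in these data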;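 also: 0% = DMSO wells and 100% = 10 µM SAHA wells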
Active calls of the source: *; x = no result given; ! = a repeat was not active. The full list was thinned out, with hits kept by preference.

SMILES	CHOP inh	UPR CHOP act	XBP1 UPR activ	GAA850 FXN act
COc1ccc(C(=O)c2ccc(Br)cc2)cc1	76*	4	0	6
Cc1ccc(-c2cc(-c3cccc(F)c3)n[nH]2)c(O)c1	-59	2	3	3
Cc1[nH]c2ccccc2c1C(=O)C(=O)NCc1nnnn1-c1ccc(F)cc1	x	x	x	0
COc1ccc(S(=O)(=O)NC(=O)C2(C)CCN2C(=O)c2c(C)noc2C)cc1 (centres undefined)	x	x	x	2
Cc1nn(C(C)(C)C)c(OC(=O)c2ccco2)c1Sc1ccccc1	75*	1	1	-2
COc1ccc(Nc2nc(OC)nc(N3CCN(c4ccc(OC)cc4)CC3)n2)cc1	77*	x	x	-3
Cc1ccc(NC2=NCC(Cc3ccc(Br)cc3)S2)cc1 (centres undefined)	74*	-2	3	2
O=C1NC(Cc2ccccc2)c2nc3ccccc3c(=O)n2-c2cc3ccccc3cc21 (centres undefined)	x	x	x	-8
COCCCN1C(=O)c2[nH]nc(-c3ccccc3O)c2C1c1ccc(Cl)cc1 (centres undefined)	53	0	2	-14
CCCCCCCCCCCC1N=C(N)NC(CCCO)=C1C(=O)OC (centres undefined)	x	x	x	0
C#CCn1c(=NC(=O)c2cccs2)sc2cccc(OCC)c21	12	2	12	2
Cc1cc(C)nc(N2CCC(C(=O)Nc3ccc4c(c3)CCC4)CC2)n1	82*	-2	-1	-3
CC(NC(=O)CSc1nc2c(c(C(F)(F)F)n1)CCc1ccccc1-2)c1ccccc1 (centres undefined)	38	-2	-5	-1
CCC(=O)Nc1nnc(Sc2ccc(N(C)C)cc2)s1	4	-3	-1	2
CCC(=O)N(C)C[C@H]1Oc2ncc(C#Cc3cccnc3)cc2C(=O)N([C@@H](C)CO)C[C@@H]1C	x	x	x	1
O=C(Nc1ccncc1)c1cc(C2CCCCN2C(=O)CCCc2ccccc2)on1 (centres undefined)	x	x	x	-2
CC1C(=O)N(Cc2cn(CCC3OCCO3)nn2)CCS(=O)(=O)N1Cc1ccc(-c2ccc(F)nc2)cc1 (centres undefined)	x	x	x	1
CO/N=C(\c1nonc1N)N1CCN(c2ccc([N+](=O)[O-])cc2Cl)CC1	73*	-1	-1	0
COc1ccc(-c2nc(C(N)=O)c3[nH]c(=O)n(-c4cccc(Cl)c4)c3n2)cc1OC	95*	x	x	-1
Cc1ccc(/C=N/Nc2ccnc3cc(Cl)ccc23)c(C)c1	105*	26	22	-2
CCOC(=O)N1CCN(C(=O)C(C)(C)Oc2ccc(Cl)cc2)CC1	83*	0	3	0
Cc1sc(NC(=O)CSc2nnnn2C)c(C#N)c1C	0	-2	5	-2
O=C(NCCNC(=O)c1cc(OCC(F)(F)F)ccc1OCC(F)(F)F)Nc1ccc(OC(F)(F)F)cc1	90*	-3	2	-1
c1ccc(-c2noc(CN3CCN(C(c4ccccc4)c4ccccc4)CC3)n2)cc1	40	0	-5	0
CC1(C(=O)Nc2ccc(Cl)c(Cl)c2)CCN1C(=O)CCC1CCCC1 (centres undefined)	x	x	x	0
SMILES	CHOP inh	UPR CHOP act	XBP1 UPR activ	GAA850 FXN act
COc1ccc(NC(=O)C2(C)CCN2Cc2ccc(C(C)C)cc2)cc1OC (centres undefined)	x	x	x	2
NC(=O)OCC(COC(N)=O)c1ccccc1	97*!	1	-7	0
Cc1cccc(-c2noc(CN(C(=O)c3ccc(Br)o3)C(C)C)n2)c1	88*	1	1	0
Cc1cccc(NC(=O)CN2C(=O)N/C(=C/c3ccc(C)s3)C2=O)c1	92*	4	2	4
COc1ccc(CNCCC(c2ccc(F)cc2)c2ccc(OC(C)C)cc2)cc1OC (centres undefined)	82*	-1	-1	-2
Oc1cccc(/C=N/Nc2cc(N3CCCC3)nc(N3CCCC3)n2)c1	79*	6	-1	3
CS(=O)(=O)N(CC(=O)O)c1ccc(C23CC4CC(CC(C4)C2)C3)cc1	x	2	1	3
CCCCCCn1c(CN2CCCCC2CC)nc2c1c(=O)n(C)c(=O)n2C (centres undefined)	92*	4	-5	2
Cn1c(-c2c(N)n(-c3ccccc3)c3nc4ccccc4nc23)nc2ccccc21	74*	x	x	-1
CCc1ccc(N2C(=O)c3sc4nnc(-c5ccccc5)c(=O)n4c3C2=O)cc1	71*	0	-3	-1
O=S(=O)(c1ccccc1)N1CCN(C/C=C/c2ccccc2)CC1	x	0	-5	1
O=C1c2cccc3cccc(c23)C(=O)N1CCN1CCN(C(=S)Nc2ccc(F)cc2)CC1	22	43*	26	x
OC(c1ccc(-c2ccccc2)cc1)c1ncc(-c2cccc(F)c2)[nH]1 (centres undefined)	x	x	x	-1
CC1C(=NO)C(C)C(c2ccccc2)NC1c1ccccc1 (centres undefined)	16	-2	0	0
COc1ccc(-c2cnc(C(O)c3ccc(OC)c(F)c3)[nH]2)cc1 (centres undefined)	x	x	x	0
COC1=C(N)C(=O)c2nc(-c3nc(C(=O)O)c(C)c(-c4ccc(OC)c(OC)c4O)c3N)ccc2C1=O	81*	10	-9	x
CCCNC(=O)C1(C)CCCN(C(=O)c2c(C)noc2C)C1 (centres undefined)	x	x	x	-3
O=C(COC(=O)c1cccc(OC(F)F)c1)Nc1cc(S(=O)(=O)N2CCCC2)ccc1Cl	x	x	x	0
CCOc1ccccc1Nc1nc(-c2sc(NC(=O)c3ccc([N+](=O)[O-])cc3)nc2C)cs1	82*	-1	3	x
CCCc1cc(C(=O)Nc2ccc(C(C)=O)cc2)no1	1	3	3	0
CC(O)(c1ccc(F)c(F)c1)c1nc(-c2ccccc2)cs1 (centres undefined)	x	x	x	0
CCOC(=O)c1sc(NC(=O)c2ccc(S(=O)(=O)N3CCCCC3)cc2)nc1-c1ccccc1	84*	0	-2	2
Fc1ccc(NC(=S)SCc2ccc3c(c2)OCO3)cc1F	x	x	x	2
C=CCn1c(SCc2ccc(Cl)cc2)nc2cc(C(=O)N3CCC(C(N)=O)CC3)ccc2c1=O	83*	1	4	0
Oc1ccc(Br)cc1/C=N/Nc1nc(N2CCCCC2)nc(N2CCOCC2)n1	15	2	-3	x
SMILES	CHOP inh	UPR CHOP act	XBP1 UPR activ	GAA850 FXN act
O=C(C[C@H]1C[C@@H]2c3cc(NC(=O)Nc4ccccc4F)ccc3O[C@@H]2[C@H](CO)O1)NCc1ccccn1	x	x	x	-1
Cc1cccc(C(=O)Nc2ccccc2SCC(=O)Nc2ccc(C)c(Cl)c2)c1	73*	0	-3	1
C/C(=C/CCC(C)C1CCC2(C)C3CCC4C(C)(C)C(=O)CCC4(C)C3=CCC12C)C(=O)O (centres undefined)	45	x	x	x
Cc1ccc2c(c1)CCO[C@@]21O[C@H](CCO)C[C@H](O)[C@H]1O	x	x	x	-1
COC(=O)c1c(C)n(-c2ccc(OC)cc2)c2ccc(O)cc12	74*	-3	-3	1
O=C(CN1CCN(S(=O)(=O)c2ccccc2)CC1)Nc1cccc(C(F)(F)F)c1	79*	-1	-2	-2
